This note sets out measurements from ChEMBL document CHEMBL1156597, “Structure-activity relationship of kahalalide F synthetic analogues” (J Med Chem, 2008).

One assay concerns SK-MEL-28. As to the kind of experiment: Cytotoxicity against human SK-MEL-28 cells after 48 hrs by SRB assay. It is filed as functional, cell-based. In a few lines:
(§1)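 Cells grown in RPMI 1640 with 10% FBS and penicillin/streptomycin at 37 °C and 5% CO₂, trypsinized, then seeded at 5 × 10³/well. After 18 h drug-free attachment, samples in DMSO/EtOH/PBS (0.5:0.5:99) were added for 48 h continuous exposure. Cells were fixed with cold TCA (1 h, 4 °C) and stained with SRB (10 min). Tris-solubilized stain read at 490 nm. Triplicate wells, mean ± SD; GI₅₀ derived.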
For orientation: The SRB assay estimates cell density from bound dye.

In the next assay the test system is DU-145. As to the kind of experiment: Cytotoxicity against human DU145 cells after 48 hrs by SRB assay. It counts as functional, cell-based. In a few lines: as §1
The next assay deals with HT-29. The assay is described as follows: Cytotoxicity against human HT29 cells after 48 hrs by SRB assay. It is filed as functional, cell-based. To be noted: for CC50 / GI50 / TGI: Homo sapiens, HT-29, 48 h; for CC50: read-out: LC50 (the source's name). An outline of the steps: as §1
The test system of the next assay is A549. As to the kind of experiment: Cytotoxicity against human A549 cells after 48 hrs by SRB assay. The note with it: for LC50 / TGI / GI50: Homo sapiens, A549, 48 h; for GI50: read-out: GI50. It counts as functional, cell-based. In a few lines: as §1
Assay [1] can be described thus: Cytotoxicity against human IGROV cells after 48 hrs by SRB assay. It is filed as functional. An outline of the steps: as §1
Assay [2] can be described thus: Cytotoxicity against human IGROV-ET cells after 48 hrs by SRB assay. It counts as functional. An outline of the steps: as §1
Assay [3] in a line: Cytotoxicity against human HeLa-APL cells after 48 hrs by SRB assay. It is filed as functional. In a few lines: as §1
[4] abbreviates: read-out: LC50 (the source's name).

`C/C=C1\NC(=O)[C@H](Cc2ccccc2)NC(=O)[C@@H](C(C)C)NC(=O)[C@@H]([C@H](C)CC)NC(=O)[C@H](NC(=O)[C@H](NC(=O)[C@H](CCCN)NC(=O)[C@H]2CCCN2C(=O)[C@H](NC(=O)[C@@H](NC(=O)[C@@H](NC(=O)[C@H](NC(=O)CCCO)C(C)C)[C@@H](C)O)C(C)C)C(C)C)[C@H](C)CC)[C@H](C)OC(=O)[C@H](C(C)C)NC1=O`: the Activity in the assay on SK-MEL-28, in the assay with DU-145, with HT-29 and in the assay with A549 was 6.89 ×10⁻⁶ M throughout.
The LC50 is the concentration lethal to half of the exposed cells or organisms. Read a low LC50 as greater toxicity. Turning to `C/C=C1\NC(=O)[C@H](Cc2ccccc2)NC(=O)[C@@H](C(C)C)NC(=O)[C@@H]([C@H](C)CC)NC(=O)[C@H](NC(=O)[C@H](NC(=O)[C@H](NC(=O)CCCC(C)C)C(C)C)[C@H](C)CC)[C@H](C)OC(=O)[C@H](C(C)C)NC1=O`, the CC50 with HT-29 was found to be 40 µM. For the same molecule, the median lethal concentration (LC50) in the assay with A549 stood at 14.8 µM.
Regarding `C/C=C1\NC(=O)[C@H](Cc2ccccc2)NC(=O)[C@@H](C(C)C)NC(=O)[C@@H]([C@H](C)CC)NC(=O)[C@H](NC(=O)[C@H](NC(=O)[C@H](CCCN)NC(=O)[C@H]2CCCN2C(=O)[C@H](NC(=O)[C@@H](NC(=O)[C@@H](NC(=O)[C@H](NC(=O)CCC(C)C)C(C)C)[C@@H](C)O)C(C)C)C(C)C)[C@H](C)CC)[C@H](C)OC(=O)[C@H](C(C)C)NC1=O`, the Activity with SK-MEL-28 was 3.42 ×10⁻⁶ M; with DU-145, 3.42 ×10⁻⁷ M; in the assay with HT-29, 3.42 ×10⁻⁷ M; in the assay on A549 it was 3.42 ×10⁻⁷ M.
Turning to `C/C=C1\NC(=O)[C@H](Cc2ccccc2)NC(=O)[C@@H](C(C)C)NC(=O)[C@@H]([C@H](C)CC)NC(=O)[C@H](NC(=O)[C@H](NC(=O)[C@H](CCCN)NC(=O)[C@H]2CCCN2C(=O)[C@H](NC(=O)[C@@H](NC(=O)[C@@H](NC(=O)[C@H](NC(=O)CC(C)(C)C)C(C)C)[C@@H](C)O)C(C)C)C(C)C)[C@H](C)CC)[C@H](C)OC(=O)[C@H](C(C)C)NC1=O`, the Activity with SK-MEL-28 was found to be 3.42 ×10⁻⁶ M; in the assay on DU-145, 3.42 ×10⁻⁷ M; in the assay with HT-29 it was 3.42 ×10⁻⁷ M; in the assay with A549 it was 1.71 ×10⁻⁶ M.
Take `C/C=C1\NC(=O)[C@H](Cc2ccccc2)NC(=O)[C@@H](C(C)C)NC(=O)[C@@H]([C@H](C)CC)NC(=O)[C@H](NC(=O)[C@H](NC(=O)[C@H](CCCN)NC(=O)[C@H]2CCCN2C(=O)[C@H](NC(=O)[C@@H](NC(=O)[C@@H](NC(=O)[C@H](NC(=O)CCCOC(C)=O)C(C)C)[C@@H](C)O)C(C)C)C(C)C)[C@H](C)CC)[C@H](C)OC(=O)[C@H](C(C)C)NC1=O`: the Activity in the assay on SK-MEL-28, with DU-145, with HT-29 and with A549 was 6.7 ×10⁻⁶ M in each case.
For `C/C=C1\NC(=O)[C@H](Cc2ccccc2)NC(=O)[C@@H](C(C)C)NC(=O)[C@@H]([C@H](C)CC)NC(=O)[C@H](NC(=O)[C@H](NC(=O)[C@H](CCCN)NC(=O)[C@H]2CCCN2C(=O)[C@H](NC(=O)[C@@H](NC(=O)[C@@H](NC(=O)[C@H](NC(C)=O)C(C)C)[C@@H](C)O)C(C)C)C(C)C)[C@H](C)CC)[C@H](C)OC(=O)[C@H](C(C)C)NC1=O`, the Activity in the assay on SK-MEL-28, in the assay with DU-145, with HT-29 and with A549 was 7.11 ×10⁻⁶ M each time.
As to `C/C=C1\NC(=O)[C@H](Cc2ccccc2)NC(=O)[C@@H](C(C)C)NC(=O)[C@@H]([C@H](C)CC)NC(=O)[C@H](NC(=O)[C@H](NC(=O)[C@H](CCCN)NC(=O)[C@H]2CCCN2C(=O)[C@H](NC(=O)[C@@H](NC(=O)[C@@H](NC(=O)[C@H](NC(=O)CCC)C(C)C)[C@@H](C)O)C(C)C)C(C)C)[C@H](C)CC)[C@H](C)OC(=O)[C@H](C(C)C)NC1=O`, the Activity in the assay on SK-MEL-28 is on record as 3.48 ×10⁻⁶ M; in the assay with DU-145, 1.74 ×10⁻⁶ M; in the assay with HT-29 it was 1.74 ×10⁻⁶ M; in the assay with A549 it was 3.48 ×10⁻⁶ M.
The term GI50 denotes the concentration at which growth is held to half of that of the control. A word on the TGI: it is the concentration at which net growth stops. In the case of `C/C=C1\NC(=O)[C@H](Cc2ccccc2)NC(=O)[C@@H](C(C)C)NC(=O)[C@@H]([C@H](C)CC)NC(=O)[C@H](NC(=O)[C@H](NC(=O)[C@H](CCCN)NC(=O)[C@H]2CCCN2C(=O)[C@H](NC(=O)[C@@H](NC(=O)[C@@H](NC(=O)[C@H](NC(=O)c2ccc3c(c2)OCO3)C(C)C)[C@@H](C)O)C(C)C)C(C)C)[C@H](C)CC)[C@H](C)OC(=O)[C@H](C(C)C)NC1=O`, in the assay with HT-29, it took 0.413 µM to inhibit growth by half (GI50), total growth inhibition (TGI) required 0.514 µM and the CC50 was determined as 0.409 µM. In the assay on A549, the median lethal concentration (LC50) amounted to 1.33 µM, total growth inhibition (TGI) required 1.04 µM and the 50% growth inhibitory concentration (GI50) amounted to 0.64 µM.
`C/C=C1\NC(=O)[C@H](Cc2ccccc2)NC(=O)[C@@H](C(C)C)NC(=O)[C@@H]([C@H](C)CC)NC(=O)[C@H](NC(=O)[C@H](NC(=O)[C@H](CCCN)NC(=O)[C@H]2CCCN2C(=O)[C@H](NC(=O)[C@@H](NC(=O)[C@@H](NC(=O)[C@H](NC(=O)/C=C/C=C/C)C(C)C)[C@@H](C)O)C(C)C)C(C)C)[C@H](C)CC)[C@H](C)OC(=O)[C@H](C(C)C)NC1=O`: the Activity in the assay on SK-MEL-28 was determined as 6.85 ×10⁻⁶ M; with DU-145 it was 6.85 ×10⁻⁶ M; in the assay on HT-29, 6.85 ×10⁻⁷ M; in the assay with A549, 3.43 ×10⁻⁶ M.
Turning to `C/C=C1\NC(=O)[C@H](Cc2ccccc2)NC(=O)[C@@H](C(C)C)NC(=O)[C@@H]([C@H](C)CC)NC(=O)[C@H](NC(=O)[C@H](NC(=O)[C@H](NC(=O)[C@@H](NC(=O)[C@@H](NC(=O)[C@H](NC(=O)CCCC(C)C)C(C)C)[C@@H](C)O)C(C)C)C(C)C)[C@H](C)CC)[C@H](C)OC(=O)[C@H](C(C)C)NC1=O`, in the assay with HT-29, the concentration for 50% growth inhibition (GI50) amounted to 9.89 µM, the TGI was 61.6 µM and the CC50 was 30.6 µM. In the assay with A549, the median lethal concentration (LC50) turned out to be 11.3 µM, the TGI is 20.8 µM and the concentration for 50% growth inhibition (GI50) came out at 23 µM.
On to `C/C=C1\NC(=O)[C@H](Cc2ccccc2)NC(=O)[C@@H](C(C)C)NC(=O)[C@@H]([C@H](C)CC)NC(=O)[C@H](NC(=O)[C@H](NC(=O)[C@H](CCCN)NC(=O)[C@H]2CCCN2C(=O)[C@H](NC(=O)[C@@H](NC(=O)[C@@H](NC(=O)[C@H](NC(=O)[C@H](NC(=O)C(C)C)[C@H](C)CC)C(C)C)[C@@H](C)O)C(C)C)C(C)C)[C@H](C)CC)[C@H](C)OC(=O)[C@H](C(C)C)NC1=O`, for which the Activity in the assay with SK-MEL-28, with DU-145, with HT-29 and in the assay with A549 was 6.46 ×10⁻⁶ M in each case.
As for `C/C=C1\NC(=O)[C@H](Cc2ccccc2)NC(=O)[C@@H](C(C)C)NC(=O)[C@@H]([C@H](C)CC)NC(=O)[C@H](NC(=O)[C@H](NC(=O)[C@H](CCCN)NC(=O)[C@H]2CCCN2C(=O)[C@H](NC(=O)[C@@H](NC(=O)[C@@H](NC(=O)[C@H](NC(=O)c2ccc(C)cc2)C(C)C)[C@@H](C)O)C(C)C)C(C)C)[C@H](C)CC)[C@H](C)OC(=O)[C@H](C(C)C)NC1=O`, the GI50 in assay [1] was 447 nM; in assay [1] (read-out: GI50), 479 nM; in assay [2] it was 421 nM; in assay [2] (read-out: GI50), 365 nM; in assay [3], 950 nM. In addition, the figures for the CC50 in assay [1] (setting [4]) and in assay [2] (setting [4]) were 394 nM and 422 nM, respectively. In assay [3], this molecule gave a TGI of 898 nM.
With `C/C=C1\NC(=O)[C@H](Cc2ccccc2)NC(=O)[C@@H](C(C)C)NC(=O)[C@@H]([C@H](C)CC)NC(=O)[C@H](NC(=O)[C@H](NC(=O)[C@H](CCCN)NC(=O)[C@H]2CCCN2C(=O)[C@H](NC(=O)[C@@H](NC(=O)[C@@H](NC(=O)[C@H](NC(=O)CCCOC(=O)CCOC(C)=O)C(C)C)[C@@H](C)O)C(C)C)C(C)C)[C@H](C)CC)[C@H](C)OC(=O)[C@H](C(C)C)NC1=O`, the Activity in the assay with SK-MEL-28, in the assay on DU-145, in the assay on HT-29 and with A549 was 6.33 ×10⁻⁷ M in each case.
Regarding `C/C=C1\NC(=O)[C@H](Cc2ccccc2)NC(=O)[C@@H](C(C)C)NC(=O)[C@@H]([C@H](C)CC)NC(=O)[C@H](NC(=O)[C@H](NC(=O)[C@H](CCCN)NC(=O)[C@H]2CCCN2C(=O)[C@H](NC(=O)[C@@H](NC(=O)[C@@H](NC(=O)[C@H](NC(=O)C(F)(F)F)C(C)C)[C@@H](C)O)C(C)C)C(C)C)[C@H](C)CC)[C@H](C)OC(=O)[C@H](C(C)C)NC1=O`, the Activity with SK-MEL-28 is given as 6.84 ×10⁻⁶ M; with DU-145, 3.42 ×10⁻⁶ M; in the assay with HT-29, 3.42 ×10⁻⁶ M; with A549, 6.84 ×10⁻⁶ M.
